MC4R antagonist: MC4R antagonists of cAMP signaling, primary screen, cell-based, TR-FRET, antagonist arm of biased-ligand search; AID 540295, 2011; inhibition, % at 6.5 µM; Melanocortin receptor 4 (Homo sapiens), P32245; 0.48% of 360,000 active; MC4R-expressing cells, MTII-stimulated cAMP, LANCE TR-FRET;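 active = inhibition above its plate's cutoff, the mean of tested wells on that plate plus 3 SD, cut at about 29% in these data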
Target sequence (P32245 whole entry, looked up): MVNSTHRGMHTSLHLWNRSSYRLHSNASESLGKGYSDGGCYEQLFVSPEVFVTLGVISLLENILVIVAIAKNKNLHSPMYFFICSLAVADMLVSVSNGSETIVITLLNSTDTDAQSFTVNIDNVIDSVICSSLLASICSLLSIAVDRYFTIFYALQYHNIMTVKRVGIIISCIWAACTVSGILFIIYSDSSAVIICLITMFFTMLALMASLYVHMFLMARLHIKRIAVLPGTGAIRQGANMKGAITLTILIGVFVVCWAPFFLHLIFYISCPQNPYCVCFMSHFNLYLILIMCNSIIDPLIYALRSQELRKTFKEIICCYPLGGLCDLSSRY
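Assay system: U2OS-MC4R stable cell line; Also added: Melanotan II; Technique: Eu-cAMP/anti-cAMP TR-FRET, emission 671 nm; Times: 30-min compound, 1-h challenge, 1-h detection, room temperature.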
TAAR1 ag: human TAAR1 agonists, primary screen, Fluo-8 calcium fluorescence, CHO RD-HGA16 cells; Trace amine-associated receptor 1 (Homo sapiens), Q96RJ0; vehicle wells 0%, saturating PEA agonist 100%; activation, % at 3 µM; 0.99% of 360,000 active; AID 624467, 2012;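 active = activation above the mean activation of all test compounds in the run plus 3 SD, cut at about 38% in these data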
Target sequence (Q96RJ0 whole entry, looked up): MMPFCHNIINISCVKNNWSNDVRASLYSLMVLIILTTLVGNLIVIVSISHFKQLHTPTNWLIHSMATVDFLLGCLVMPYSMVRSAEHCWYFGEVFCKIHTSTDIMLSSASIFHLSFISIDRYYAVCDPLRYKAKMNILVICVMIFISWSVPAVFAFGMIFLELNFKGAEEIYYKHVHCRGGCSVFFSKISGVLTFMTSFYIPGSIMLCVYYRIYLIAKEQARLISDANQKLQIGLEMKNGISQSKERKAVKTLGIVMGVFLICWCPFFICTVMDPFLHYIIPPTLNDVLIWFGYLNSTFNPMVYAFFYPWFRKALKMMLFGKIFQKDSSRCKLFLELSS
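System: CHO RD-HGA16 cells carrying human TAAR1 plus Gα16; Incubation: 17-24 h seeding, 75 min 37 °C dye, 30 min RT; Measured by: Fluo-8 fluorescence, 5 s baseline then 140 s kinetic read; Control set: DMSO and PEA EC100; Replication: single well for each compound.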
m5-HT2A agonist: mouse Htr2a agonists via beta-arrestin recruitment, primary screen, cell-based, luminescence | 5-hydroxytryptamine receptor 2A (Mus musculus), P35363 | CHO-K1 mHTR2A beta-arrestin complementation; percent of 30 µM serotonin response | activation, % at 7.6 µM | 0.66% of 360,000 active | AID 624169, 2012;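 active = activation above a run cutoff, the mean activation of all tested compounds plus 3 SD, cut at about 14% in these data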
B2AR ag: beta2AR agonists driving receptor internalization, primary screen, cell-based, FAP fluorogen, flow cytometry; Beta-2 adrenergic receptor (Homo sapiens), P07550; Am2.2-beta2AR cells; response, % (test concentration not listed); 0.43% of 340,000 active;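 active = response above a set limit, near 3 SD of response in nonfluorescent compounds, cut at about 42% in these data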
MC4R ag barr: MC4R agonists recruiting beta-arrestin, primary screen, cell-based, luminescence, agonist arm of biased-ligand search; Melanocortin receptor 4 (Homo sapiens), P32245; U2OS MC4R beta-arrestin complementation; percent of melanotan II response, DMSO zero; 0.98% of 360,000 active; activation, % at 8.9 µM;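 active = activation above a per-plate cutoff, the mean activation of sample wells on that plate plus 3 SD, cut at about 8% in these data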
TAAR1 antagonist: human TAAR1 antagonists, primary screen, Fluo-8 calcium fluorescence, CHO RD-HGA16 cells | antagonist | 1.5% of 360,000 active | AID 624466, 2012 | Trace amine-associated receptor 1 (Homo sapiens), Q96RJ0 | inhibition, % at 3 µM;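 active = inhibition above a per-plate cutoff, the mean inhibition of test compounds on that plate plus 3 SD, cut at about 49% in these data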
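Test system: hTAAR1-expressing CHO RD-HGA16 cells, Gα16-coupled; Probe or stimulus: EC80 β-phenethylamine stimulus; Compound dosing: single nominal final test compound concentration of 3 µM; Timing: 140 s kinetic read after compound, 140 s after agonist; Signal: Fluo-8 calcium-sensitive fluorescence; Measure: % inhibition of agonist calcium response; Controls: DMSO and EC80 PEA controls.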
U2OS cAMP counter: nonselective cAMP signaling inhibitors, parental cells, counter-screen for MC4R biased antagonist project, cell-based, TR-FRET, U2OS, forskolin, triplicate; LANCE TR-FRET; shares compounds with MC4R antagonist; inhibition, % at 6.5 µM; AID 602193, 2012; 26% of 1,600 active;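 active = mean inhibition over triplicates above the low-control well mean plus 3 SD, set per campaign, cut at about 13% in these data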;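 also: signal is single emission at 671 nm which falls as cellular cAMP rises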
MC4R cAMP antag: MC4R cAMP antagonists, retest, confirmation, cell-based, TR-FRET; shares compounds with MC4R antagonist; MC4R-expressing cells, MTII-stimulated cAMP; inhibition, % at 6.5 µM; 27% of 1,600 active; AID 602195, 2012; in the data active = inhibition above about 29%
Each line names hits and unclear results; the compound was inactive in the other large screens (follow-up assays come after a bar, where shown). A selection: hits, their analogues and other compounds. The true share with any hit is near 4.3%.

O=C(/C=C/c1ccccc1)NC(=S)Nc1ccc(N2CCOCC2)c(Cl)c1	none
CCCCCCCN(c1ccccc1)[C@@H]1C[C@H]2CCCC(=O)N3CC[C@@H](C1)[C@@H]23	MC4R antagonist 34, B2AR ag 91 | U2OS cAMP counter inactive | MC4R cAMP antag 34
Clc1ccc(OCCCCCN2CCCC2)c(Br)c1	MC4R antagonist 30 | U2OS cAMP counter inactive | MC4R cAMP antag inactive
Cc1ccc(-c2cc(C(=O)N/N=C/c3ccccc3)n[nH]2)o1	none
CCC(OC(=O)c1ccc(S(C)(=O)=O)c([N+](=O)[O-])c1)C(=O)NC1C2CC3CC(C2)CC1C3 (centres undefined)	MC4R antagonist 60 (no result: B2AR ag) | U2OS cAMP counter inactive | MC4R cAMP antag inactive
CS(=O)(=O)Cc1cccc(C(=O)NC2CCSc3ccccc32)c1 (centres undefined)	MC4R antagonist 32 | U2OS cAMP counter inactive | MC4R cAMP antag inactive
O=C(/C=C/c1ccc(Cl)cc1)c1ccc([N+](=O)[O-])o1	MC4R antagonist 40 | U2OS cAMP counter inactive | MC4R cAMP antag inactive
O=S(=O)(NCc1ccc(Cl)c(Cl)c1)c1cc(Cl)ccc1N1CC[C@@H](O)C1	none (no result: MC4R antagonist, m5-HT2A agonist, B2AR ag, MC4R ag barr)
Cc1ccccc1N1CCN(C2CCCN(C(=O)CN3CCCC3=O)C2)CC1 (centres undefined)	MC4R antagonist 31 | U2OS cAMP counter inactive | MC4R cAMP antag inactive
COc1cc(-c2cc(NC(C)=O)c3ncc(-c4ccc(C(C)=O)cc4)n3c2)cc(OC)c1OC	MC4R antagonist 29, MC4R ag barr 8.7 (no result: B2AR ag) | U2OS cAMP counter inactive | MC4R cAMP antag inactive
CCOc1ccc(C(=O)CCC(=O)NCC(=O)OCc2ccccc2)cc1OCC	MC4R antagonist 32 | U2OS cAMP counter inactive | MC4R cAMP antag inactive
OC(COc1ccccc1)CN1CCCCC1 (centres undefined)	none
Cc1ccc(-c2ccc(=O)n(CC(=O)Nc3ccc4c(c3)OCCO4)n2)cc1	none
Cc1ccc2c(c1)N(Cc1cccc(Cl)c1)C(=O)c1cccnc1O2	MC4R antagonist 39 | U2OS cAMP counter inactive | MC4R cAMP antag inactive
COc1ccccc1NC(=S)N1CCC(NC(=O)NC23CC4CC(CC(C4)C2)C3)CC1	MC4R antagonist 34 | U2OS cAMP counter inactive | MC4R cAMP antag inactive
CCN(C(=O)CCc1cn(CC)c2ccccc12)c1ccc(Oc2cccnc2)cc1	none (no result: MC4R antagonist, m5-HT2A agonist, B2AR ag, MC4R ag barr)
Cc1nc(=O)c(-c2ccccc2)c(C)n1-c1ccccc1	MC4R antagonist 30.9 | U2OS cAMP counter inactive | MC4R cAMP antag inactive
CCOC(=O)c1c(NC(=O)CCC(=O)O)sc2c1CC(C)(C)OC2	MC4R antagonist 33 | U2OS cAMP counter inactive | MC4R cAMP antag inactive
COCc1cc(N2CCN(C(=O)OC(C)(C)C)C[C@@H]2C)ccc1N1CC[C@@H](O)C1	none (no result: MC4R antagonist, m5-HT2A agonist, B2AR ag, MC4R ag barr)
Cc1cc(-c2nnc(SCC(=O)Nc3nc(-c4ccccc4)cs3)o2)no1	none
CC(=O)N1N=C(c2ccccc2)CC1c1cccs1 (centres undefined)	MC4R antagonist 29 | U2OS cAMP counter inactive | MC4R cAMP antag inactive
COCCCn1c(=O)/c(=C\c2cccc(OC)c2OC)s/c1=C(/C#N)C(=O)Nc1ccc(C(=O)O)cc1	MC4R antagonist 29 | U2OS cAMP counter inactive | MC4R cAMP antag inactive
O=C(Cc1ccc(NC(=O)C2CCN(C(=O)C3CCCC3)CC2)cc1)Nc1cccc(C(=O)N2CCCCC2)c1	none
Brc1ccc(-c2nn3c(-c4ccco4)nnc3s2)o1	MC4R antagonist 45 | U2OS cAMP counter 26 | MC4R cAMP antag 39
CCCCN(C)C(=O)c1nc2ccccn2c1CN1CCN(C/C=C/c2ccccc2)CC1	MC4R antagonist 35.0 | U2OS cAMP counter inactive | MC4R cAMP antag inactive
CC1(C)O[C@@H]2C[C@H]3[C@@H]4CCC5=CC(=O)C=C[C@]5(C)[C@@]4(F)[C@@H](O)C[C@]3(C)[C@]2(C(=O)CO)O1	none
O=C(Nc1ccccc1)Nc1nnc(Cc2ccc(F)cc2)s1	none
CC(C)(C)N1C(=O)c2ccccc2NC(=O)C1C(=O)NCCc1ccccc1 (centres undefined)	none (no result: MC4R antagonist, B2AR ag, MC4R ag barr)
C=CCn1c(=S)[nH]c2scc(-c3cccs3)c2c1=O	MC4R antagonist 51 | U2OS cAMP counter 17 | MC4R cAMP antag inactive
Cc1cc(C)c(OCC(=O)OCC(=O)N2CCCc3ccccc32)c(C)c1	none
CCN(CC)Cc1c(C(=O)N/N=C/c2cccc(OCc3cccc(Cl)c3)c2)nnn1-c1nonc1N	none
CCOc1ccc(NC(=O)CN(C)C2=NS(=O)(=O)c3ccccc32)cc1	none (no result: B2AR ag)
COc1cccc(CNS(=O)(=O)/C=C/c2ccc(OC)c(OC)c2)c1	MC4R antagonist 34 | U2OS cAMP counter inactive | MC4R cAMP antag inactive
Cc1ccc(S(=O)(=O)N2CCN(C(=O)c3cc(S(=O)(=O)N(C)C)ccc3N3CCCC3)CC2)c(C)c1	none
O=C(CSc1nc2[nH]c(=O)cc(O)c2s1)Nc1nncs1	none
Cc1cc(Br)ccc1NC(=O)CNC(=O)Cn1ncc(Cl)c(Cl)c1=O	MC4R antagonist 47 | U2OS cAMP counter 29 | MC4R cAMP antag 53
COc1ccc(Oc2c(Cl)cnn(-c3ccc(C)cc3)c2=O)cc1	MC4R antagonist 59.5 | U2OS cAMP counter 36.4 | MC4R cAMP antag 82.5
COc1ccc(OC)c2[nH]c(=O)c(CCNC(=O)C(=O)c3c(C)[nH]c4ccccc34)cc12	MC4R antagonist 31 | U2OS cAMP counter inactive | MC4R cAMP antag inactive

Source: PubChem
